Assay results of several laboratories.
Observed: enzyme activity
Action: inhibitor
rep papain-like protease: Replicase polyprotein 1ab, papain-like protease (rep, Severe acute respiratory syndrome coronavirus 2, UniProt P0DTD1)
rep main protease: Replicase polyprotein 1ab, main protease (rep, Severe acute respiratory syndrome coronavirus 2, UniProt P0DTD1)

SMILES | target | technique | tested at | time | pH | inhibition [%]
Cc1ccc2nc(Cl)c(/C=N/c3cccc([N+](=O)[O-])c3)cc2c1 | rep papain-like protease | – | 10 µM | – | – | 5.3
CCC(=O)Oc1cccc2c1C(=O)C=CC2=O | rep main protease | – | 0.1 µM | – | – | 35
O=c1cc(-c2ccc(O)cc2)oc2cc(O)c(O)c(O)c12 | rep main protease | – | 10 µM | – | – | 90.7
Cc1ccc(NC2C=CS(=O)(=O)C2)cc1 (stereo not drawn) | rep main protease | – | 20 µM | – | – | 2.03
Cc1cc(O)c2c(=O)c3c(O)cc(O)c4c5c(O)cc(O)c6c(=O)c7c(O)cc(C)c8c1c2c(c34)c(c78)c65 | rep main protease | – | 20 µM | – | – | 31.5
CCOC(=O)COc1cc(C)cc2c1C(=O)C=CC2=O | rep main protease | – | 1 µM | – | – | 94.6
O=C(Oc1cc([N+](=O)[O-])ccc1F)c1cccc2[nH]ccc12 | rep main protease | fluorescence | 10 µM | – | pH 7.2 | 2
Cc1ccc(NC(=O)Nc2cccnc2)cc1Cl | rep main protease | – | 20 µM | – | – | -7.73
Cc1cc(NC(=O)c2cc3c(=O)n4cccc(C)c4nc3n2C)ccc1Br | rep main protease | – | 1 mM | – | – | 82
Cc1nc(C(=O)N2CC[C@@H]([C@@H]3CCCN3C(=O)c3cc(O)c4ccoc4c3)C2)cc(=O)[nH]1 | rep main protease | – | 5 µM | – | – | 12.2
COc1c(O)cc(O)c2c(=O)cc(-c3ccccc3)oc12 | rep papain-like protease | – | 50 µM | – | – | 52
COc1ccc(OC)c2c1C(=O)C=CC2=O | rep main protease | – | 1 µM | – | – | 75.1
Cn1c(C(=O)Nc2ccc(Cl)cc2)cc2c(=O)n3ccccc3nc21 | rep main protease | – | 1 mM | – | – | 72
O=C(O)c1cc(O)c2c(c1)C(=O)c1cccc(O)c1C2=O | rep main protease | – | 10 µM | – | – | 7.8
Cc1cccn2c(=O)c3cc(C(=O)Nc4ccc(N(C)C)cc4)n(C)c3nc12 | rep main protease | – | 1 mM | – | – | 64
Oc1cc(O)c2c(c1)OC(c1ccc(O)c(O)c1)C(O)C2 (stereo not drawn) | rep main protease | – | 20 µM | – | – | 22.6
CC[C@@H](C)[C@@H](NC(=O)[C@@H](CCC(=O)O)NC(=O)[C@H](NC(=O)[C@@H](CCC(N)=O)NC(=O)[C@H]1CCCN1C(=O)[C@@H](CCC(N)=O)NC(=O)[C@@H](Cc1c[nH]c2ccccc12)NC(C)=O)C(C)C)C(=O)N[C@H](CO)C(=O)N[C@H](CCC(N)=O)C(=O)N[C@H](CO)C(=O)N1CCC[C@@H]1C(=O)N[C@H](Cc1c[nH]c2ccccc12)C(=O)N[C@H](CO)C(=O)N[C@H](Cc1c[nH]cn1)C(=O)N1CCC[C@@H]1C(=O)N[C@H](CO)C(=O)N[C@H](CCCNC(=N)N)C(N)=O | rep main protease | fluorescence | 140 µM | – | – | 100
O=C(NC[C@H](NC(=O)c1cncc2ccccc12)c1ccc2ccccc2c1)c1cnc[nH]1 | rep main protease | – | 5 µM | – | – | 18.9
Cc1ccc2nc(Cl)c(/C=N/NC(=O)c3ccncc3)cc2c1 | rep papain-like protease | – | 100 µM | – | – | 38.4
CCn1nc2n(Cc3ccc(F)cc3)c(=O)c3nn(C)cc3n2c1=O | rep main protease | – | 20 µM | – | – | 15.5
Cc1cc(OCc2ccccc2)c2c(c1)C(=O)C=CC2=O | rep main protease | – | 0.1 µM | – | – | 28.1
Cc1cccc2cc(/C=N\c3ccc(-c4nc5ccccc5[nH]4)cc3)c(Cl)nc12 | rep papain-like protease | – | 100 µM | – | – | 44.9
Cc1ccc(NC(=O)c2cc3c(=O)n4cccc(C)c4nc3n2C)cc1Cl | rep main protease | – | 1 µM | – | – | 6.4
CC1=CC(=O)c2c(O)cccc2C1=O | rep main protease | – | 10 µM | – | – | 7.7
O=[N+]([O-])c1cccc(-c2nc(O)c3ccccc3n2)c1 | rep main protease | – | 20 µM | – | – | 22.3
Cn1c(C(=O)Nc2ccc3c(c2)OCCO3)cc2c(=O)n3ccccc3nc21 | rep main protease | – | 1 mM | – | – | 96

SMILES | target | technique | tested at | time | pH | inhibition [%]
COc1cc(C[C@@H](C)[C@@H](C)Cc2ccc(O)c(OC)c2)ccc1O | rep main protease | FRET | 8 µM | – | – | 45
O=c1cc(-c2ccccc2)oc2cc(O)c(O)c(O)c12 | rep main protease | – | 100 µM | – | – | 99.4
COc1cccc2c1C(=O)C(C(C)=O)=CC2=O | rep main protease | – | 10 µM | – | – | 96.1
C=C[C@@H]1C[C@]1(NC(=O)[C@@H]1C[C@@H]2CN1C(=O)[C@H](C(C)(C)C)NC(=O)O[C@@H]1C[C@H]1CCCCCc1nc3ccc(OC)cc3nc1O2)C(=O)NS(=O)(=O)C1CC1.O | rep main protease | – | 20 µM | – | – | 1.19
COc1c(-c2ccc(O)c(CC=C(C)C)c2)oc2cc(O)cc(O)c2c1=O | rep main protease | – | 8 µM | – | – | 16.9
O=C(Oc1cncc(Cl)c1)c1cc2cc(Cl)ccc2[nH]1 | rep main protease | fluorescence | 10 µM | – | pH 7.2 | 100
CC1(C)CC(Nc2ccc(Nc3ccccc3)cc2)CC(C)(C)N1 | rep main protease | – | 20 µM | – | – | 27.8
Clc1nc2ccccc2cc1/C=N\c1ccc(-c2nc3ccccc3[nH]2)cc1 | rep papain-like protease | – | 10 µM | – | – | 3.9
O=C(O)[C@H]1O[C@@H](Oc2cc3oc(-c4ccccc4)cc(=O)c3c(O)c2O)[C@H](O)[C@@H](O)[C@@H]1O | rep main protease | – | 10 µM | – | – | 68.9
CN(C)C(=S)SC(=S)N(C)C | rep main protease | – | 20 µM | – | – | -6.7
O=C(Oc1cc(Cl)cc([N+](=O)[O-])c1)c1cccc2[nH]ccc12 | rep main protease | fluorescence | 10 µM | – | pH 7.2 | 1
CC(C(=O)NC[C@H](NC(=O)c1[nH]nc2nc[nH]c(=O)c12)c1ccc2ccccc2c1)=C1CCC1 | rep main protease | – | 5 µM | – | – | 15.1
O=C(Nc1ccccc1F)c1cc2c(=O)n3ccccc3nc2n1Cc1ccccc1 | rep main protease | – | 1 mM | – | – | 71
O=c1c(O)c(-c2ccc(O)c(O)c2)oc2cc(O)cc(O)c12 | rep main protease | FRET | 10 µM | 10 min | – | > 50
C/N=c1\nc(-c2ccccc2)n(-c2ccccc2)s1 | rep main protease | – | 1 µM | – | – | 96.3
O=C(O)[C@H]1O[C@@H](Oc2cc3oc(-c4ccc(O)cc4)cc(=O)c3c(O)c2O)[C@H](O)[C@@H](O)[C@@H]1O | rep main protease | – | 100 µM | – | – | 76.8
CCOC(=O)C(Cc1c[nH]c2ccccc12)NC(=O)CCC(=O)Nc1ccc(S(N)(=O)=O)cc1 (stereo not drawn) | rep main protease | – | 100 µg/mL | – | – | 0
O=C(O)Cc1ccc(O)c([N+](=O)[O-])c1 | rep main protease | FRET | 10 µM | 10 min | – | < 25
COC(=O)C1=CO[C@@H](O[C@@H]2O[C@H](CO)[C@@H](O)[C@H](O)[C@H]2O)[C@@H]2[C@@H](C)[C@@H](O)C[C@H]12 | rep papain-like protease | – | 50 µM | – | – | -1.7
S=c1[nH]c2ccccc2s1 | rep main protease | – | 20 µM | – | – | 63.6
COc1cc(/C=C/C(=O)CC(=O)/C=C/c2ccc(O)c(OC)c2)ccc1O | rep main protease | FRET | 10 µM | 10 min | – | > 50
O=C(NCc1ccccn1)Nc1csc2ccccc12 | rep main protease | – | 20 µM | – | – | -3.23
CCc1ccc(NC(=O)c2cc3c(=O)n4ccccc4nc3n2C)cc1 | rep main protease | – | 10 µM | – | – | 28
O=C(NCc1cccnc1)Nc1csc([N+](=O)[O-])c1 | rep main protease | – | 20 µM | – | – | 4.45
CCOC(=O)c1ccc(OC(=O)CCCCCNC(=N)N)cc1 | rep main protease | – | 10 µM | – | – | 3
